From PubChem
Sampled rows, rich in hits. Any-hit rate of the full collection: about 1.7%.
HNF4A DNA FP = change in binding of human HNF4A to DNA, primary screen, biochemical, fluorescence polarization, FITC-DNA. Hepatocyte nuclear factor 4-alpha (Homo sapiens), P41235. 1 h. activity change, % at 10 µM. actives 0.3% (n = 360,000); in the data active = activity change above about 30%, passing the limit was not always enough
IDE act = human IDE activators in live cells, primary screen, fluorescence polarization, HEK cells, FAbeta-B substrate; actives 0.073% (n = 340,000); activation, % at 5.96 µM; Insulin-degrading enzyme (Homo sapiens), P14735; AID 493087, 2011; FAbeta-B cleavage; 0% vehicle, 100% cell-free pure enzyme wells;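 active = activation above the mean of all tested compounds plus 3 SD, set per screening campaign, cut at about 17% in these data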
Rpn11 inh = Rpn11 (PSMD14) deubiquitinase inhibitors, primary screen, biochemical, fluorescence polarization, uHTS; actives 0.59% (n = 360,000); inhibition, % at 20 µM; AID 588493, 2011; human 26S proteasome, Ub4-pepOG fluorescence polarization; 20S core pre-blocked with epoxomicin; 26S proteasome non-ATPase regulatory subunit 14 (Homo sapiens), O00487;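 active = inhibition at 20 µM, scaled to each plate's controls, above about 33%, limit read from the data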
IDE cell inh = human IDE inhibitors in live cells, primary screen, fluorescence polarization, HEK cells, FAbetaB substrate; inhibition, % at 5.59 µM; Insulin-degrading enzyme (Homo sapiens), P14735; AID 434962, 2010; actives 0.41% (n = 320,000); FAbetaB cleavage;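 active = percent inhibition above the average of all tested compounds plus 3 SD, set per screening campaign, cut at about 16% in these data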;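 also: IDE supplied by intact live HEK cells; FP after avidin binding of uncleaved biotin substrate so inhibition keeps polarization high; 0% = DMSO wells and 100% = 60 µM reference IDE inhibitor Ii1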
TPT1 inh = Candida albicans TPT1 enzyme inhibitors, primary screen, biochemical, fluorescence polarization; recombinant caTPT1, FP RNA substrate dephosphorylation; inhibition, % at 5 µM; actives 0.81% (n = 300,000); AID 1962, 2009;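 active = inhibition above the mean of all tested compounds plus 3 SD, set per screening campaign, cut at about 24% in these data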;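 also: plate controls were DMSO alone for no effect and ferristatin control at 100 nM for full effect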
CSN deneddyl inh = inhibitors of CSN-mediated cullin deneddylation, primary screen, biochemical, fluorescence polarization, uHTS | Purified CSN, SCF-Nedd8-OG deneddylation | inhibition, % at 12.5 µM | actives 0.38% (n = 360,000) | AID 651999, 2013;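 active = pattern-corrected inhibition above about 35%, with an unprinted fluorescence ratio check between 0.5 and 1.5, limit read from the data, passing the limit was not always enough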;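 also: 0% = enzyme with substrate and 100% = substrate without enzyme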
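Test system: Human Csn5 produced in HEK293T cells | Compound: 12.5 µM single point | Times: 90 min, room temperature | Signal: Fluorescence polarization readout | Read-out basis: % inhibition of substrate cleavage by Csn5 | Controls: no-enzyme wells high, enzyme-with-substrate wells low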
IDE cell inh cf = human IDE inhibitors in live cells, confirmation, fluorescence polarization, HEK cells, FAbetaB substrate | inhibition, % at 5.59 µM | AID 435028, 2010 | shares compounds with IDE cell inh | actives 51% (n = 1,200) | FAbetaB cleavage;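 active = mean inhibition across triplicate wells above the cutoff set by the earlier primary insulin-degrading enzyme screen, cut at about 16% in these data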;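 also: 0% = DMSO wells and 100% = 60 µM reference IDE inhibitor Ii1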
HEK cytotox = cytotoxicity in HEK cells, cytotoxicity control for IDE inhibitor project, cell-based, luminescence. HEK293 cytotoxicity, ATP luminescence. inhibition, % at 5.59 µM. actives 28% (n = 1,200). shares compounds with IDE cell inh; in the data active = inhibition above about 22%;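 also: 0% = vehicle wells and 100% = reference cytotoxic drug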
FP fluor counter = fluorescent or optically active artefacts, dose response, artefact control for IDE inhibitor project, biochemical, fluorescence polarization; shares compounds with IDE cell inh; FP counterscreen for fluorescent artifacts, IDE probe project; 30 tested, under 10 active; IC50, µM; call rule not given here
The depositor's hits bear a star.

For O=C(O)COc1ccccc1/C=C1\SC(=S)N(/N=C/c2ccccc2O)C1=O the results were HNF4A DNA FP 5, IDE act -2, Rpn11 inh 3, IDE cell inh 2, TPT1 inh 2 and CSN deneddyl inh 13.
Screening COc1ccc2c(CN3CCCCCCC3)cc(=O)oc2c1 returned HNF4A DNA FP 0, Rpn11 inh 8 and CSN deneddyl inh -5.
`N#CC1=C(N)Oc2cc(O)ccc2C1c1ccccc1` (stereo not given) gave HNF4A DNA FP 9, IDE act -11, Rpn11 inh -4, IDE cell inh 3, TPT1 inh 1 and CSN deneddyl inh 1.
`COc1ccc(NC(=O)N(C)C[C@@H]2OCc3cn(nn3)CCCC(=O)N([C@@H](C)CO)C[C@H]2C)cc1` gave HNF4A DNA FP -1, Rpn11 inh 6 and CSN deneddyl inh -1.
`CCOc1ccc(-c2nn(-c3ccccc3)cc2/C=C2\SC(=S)N(C3CCS(=O)(=O)C3)C2=O)cc1` (stereo not given) gave HNF4A DNA FP 2, IDE act 4, Rpn11 inh -50, IDE cell inh -4, TPT1 inh 5 and CSN deneddyl inh -6.
Screening CCc1nc2ccc(C(=O)NC3CCN(Cc4ccccc4)CC3)cn2c1N(CC)Cc1cccc(Br)c1 returned HNF4A DNA FP -1, Rpn11 inh 14 and CSN deneddyl inh -4.
For O=C(Nc1cccc(C(F)(F)F)c1)c1csc(-c2ccncc2)n1 the results were HNF4A DNA FP -2, IDE act -31, Rpn11 inh -4, IDE cell inh 50*, TPT1 inh 0, CSN deneddyl inh -1, IDE cell inh cf 29*, HEK cytotox 20 and FP fluor counter >55.
`O=C1C=CC(=O)N1CCCCCCN1C(=O)C=CC1=O` gave IDE cell inh 19*, TPT1 inh -2, IDE cell inh cf 4 and HEK cytotox 124*.
`CCCCC(CC)CNC(=O)c1[nH]c(C)c(C(C)=O)c1C` (stereo not given) gave HNF4A DNA FP -1, IDE act 8, Rpn11 inh -1, IDE cell inh 2, TPT1 inh 4 and CSN deneddyl inh -1.
Screening COc1ccc(S(=O)(=O)c2c(N)n(Cc3ccco3)c3nc4ccccc4nc23)cc1 returned HNF4A DNA FP -8, IDE act -13, Rpn11 inh -7, IDE cell inh 23*, TPT1 inh 8, CSN deneddyl inh 14, IDE cell inh cf 10 and HEK cytotox 5.
For CC(C)CCNC(=O)C1(C)CCN1Cc1ccc(-c2ccccn2)cc1 (stereo not given) the results were HNF4A DNA FP -2, Rpn11 inh -7 and CSN deneddyl inh -5.
Screening C=CCN(C(=O)COC(=O)c1cc[n+]([O-])cc1)c1nc(-c2ccccc2)cs1 returned HNF4A DNA FP 0, IDE act -26, Rpn11 inh -2, IDE cell inh 35*, CSN deneddyl inh -5, IDE cell inh cf 34* and HEK cytotox 3.
Cc1cc(C)c([N+](=O)[O-])cc1NCC(=O)N1CCN(c2ccccc2)CC1 was read as HNF4A DNA FP 1, IDE act -10, Rpn11 inh 26, IDE cell inh 22*, TPT1 inh -2, CSN deneddyl inh -5, IDE cell inh cf 7 and HEK cytotox 3.
For O=C(/C=C/c1ccccc1Cl)Nc1ccc(-c2nnc3n2CCCCC3)cc1 the results were HNF4A DNA FP 2, IDE act -2, Rpn11 inh -8, IDE cell inh 31*, TPT1 inh -1, CSN deneddyl inh 2, IDE cell inh cf 1 and HEK cytotox 9.
Screening Cc1ccc(NC(=O)CSc2nnc(CN3CCOCC3)n2C)cc1C returned HNF4A DNA FP 0, IDE act -23, Rpn11 inh -16, IDE cell inh 19*, TPT1 inh -5, CSN deneddyl inh -2, IDE cell inh cf 18* and HEK cytotox 3.
For c1ccc(C(c2ccccn2)c2ccccn2)cc1 the results were HNF4A DNA FP -6, IDE act -7, Rpn11 inh -2, IDE cell inh 17*, TPT1 inh 1, CSN deneddyl inh -2, IDE cell inh cf 3 and HEK cytotox 9.
`COCCNC(=O)c1cc2c(c(-c3cccc(C#CC(C)(C)O)c3)n1)[C@@H](CCO)N(S(=O)C(C)(C)C)C2` (stereo not given in full) gave HNF4A DNA FP 5, Rpn11 inh -1 and CSN deneddyl inh 5.
Screening S=C(Nc1ccccc1)Nc1nc2ccccc2n1CCOc1ccccc1 returned HNF4A DNA FP -7, IDE act -22, Rpn11 inh 20, IDE cell inh 29*, TPT1 inh 2, CSN deneddyl inh -6, IDE cell inh cf 18* and HEK cytotox 7.
Cc1cccc(N2CCN(C(=O)c3cccc(N4C(=O)C5CC=CC(C)C5C4=O)c3)CC2)c1C (stereo not given) was read as HNF4A DNA FP -3, IDE act -58, Rpn11 inh 3, IDE cell inh 53*, TPT1 inh 0, CSN deneddyl inh 4, IDE cell inh cf 36* and HEK cytotox 19.
`C/C(=N\Nc1ncnc2sc(C)c(C)c12)c1ccccn1` gave HNF4A DNA FP 1, IDE act -16, Rpn11 inh 30, IDE cell inh 48*, TPT1 inh -6, CSN deneddyl inh 9, IDE cell inh cf 36* and HEK cytotox 118*.
Clc1ccc2[nH]c3c(NCCN4CCOCC4)ncnc3c2c1 was read as HNF4A DNA FP 2, IDE act -3, Rpn11 inh 2, IDE cell inh 19*, TPT1 inh -2, CSN deneddyl inh 6, IDE cell inh cf 4 and HEK cytotox 16.
For O=C(COC(=O)Cc1c(Cl)cccc1Cl)NCc1ccccc1 the results were HNF4A DNA FP -3, Rpn11 inh 1 and CSN deneddyl inh -4.
